This excerpt belongs to a sample that is enriched for hits.
HCT116 PTEN-null: suppresses growth of cells with PTEN deletion; HCT116 PTEN-null viability, CellTiter-Glo, 60 h; active compounds read low; viability, % at 10 µM; actives 1.2% (n = 140,000); AID 827;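 active means viability at or below a set limit, 4 SD under the median of all tested compounds, cut at about 3.7% in these data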;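 further: PTEN knockout HCT116 line with beta catenin targeted HCT116 as companion control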
H69AR inhibit: blocks growth of human H69AR lung tumor cells; H69AR lung tumor viability, ATP luminescence, 72 h; active compounds read low; AID 598; actives 6% (n = 85,000); viability, % at 10 µM;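 active means viability at or below 40%; inactive means viability above 40%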;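 further: multidrug resistant small cell line overexpressing MRP-1 efflux transporter; 100% = mean luminescence of untreated control wells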
HUVEC inhibit: human endothelial cell proliferation inhibition | HUVEC proliferation, CellTiter-Glo luminescence, 72 h; active compounds read low | viability, % at 10 µM (by protocol) | actives 1.1% (n = 86,000) | AID 648;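 active means viability at or below 30%; inactive means viability above 30%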;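 further: 100% = median luminescence of DMSO-only cell control wells on each plate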
Lung fibro prol: blocks proliferation of human lung fibroblasts; LL 47 human lung fibroblast viability, ATP luminescence; active compounds read low; viability, % at 10 µM; actives 1.1% (n = 85,000); AID 719;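 active means viability at or below 50% in the single dose screen; inactive means viability above 50%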;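 further: compound exposure lasted 72 h before the ATP readout; 100% = median luminescence of untreated cell-only wells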
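Material: Human LL 47 lung fibroblast cells | Input: 1,150 cells/well | Buffer or medium: IMEM plus 15% FBS | Compound dosing: 0.1% DMSO in all compound wells | Times: Overnight cell rest, 72 h compound treatment at 37 °C | Signal: CellTiter-Glo luminescence measuring cellular ATP | Measure: % viability versus median cells-only luminescence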
bCat KO growth: beta-catenin-lacking colon tumor cell growth suppression; HCT116 beta-catenin knockout viability, CellTiter-Glo, 60 h; active compounds read low; viability, % at 10 µM; actives 1.5% (n = 140,000);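 active means viability at or under a set limit, the compound median less 4 SD, cut at about 6% in these data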;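 further: 0% = Hyamine 1622 control at 20 µM and 100% = untreated cell control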
* marks the source's active call; other numbers are inactive results.

How did COc1ccc(CNCCC(c2ccc(F)cc2)c2ccc(OC)cc2)cc1 (stereo not drawn) do in these assays?
HCT116 PTEN-null: 9; bCat KO growth: 1.9*

Results for CCn1ncc(C2=NOC(C(=O)NCc3ccccc3)C2)c1C (stereo not drawn) ?
HCT116 PTEN-null: 19; H69AR inhibit: 26*; HUVEC inhibit: 50; Lung fibro prol: 49*; bCat KO growth: 15

How did CC(=O)OCCNc1cc(N2CCN(C)CC2)c2noc3c2c1C(=O)c1ccccc1-3 do in these assays?
HCT116 PTEN-null: 90; bCat KO growth: 78

Results for CC(C)[C@H](NC(=O)OC(C)(C)C)c1nnc(S(=O)(=O)Cc2c(F)cccc2Cl)o1 ?
H69AR inhibit: 0.9*; HUVEC inhibit: 56; Lung fibro prol: 2.6*

What do the screens show for `O=S1(=O)CC(O)C(N2CCCCC2)C1` (stereo not drawn)?
HCT116 PTEN-null: 95; H69AR inhibit: 103; HUVEC inhibit: 106; Lung fibro prol: 101; bCat KO growth: 96

Results for COc1ccccc1-n1cnc2cc(NC(=O)c3ccco3)ccc21 ?
HCT116 PTEN-null: 32; H69AR inhibit: 22*; HUVEC inhibit: 73; Lung fibro prol: 89; bCat KO growth: 37

Results for CCOC(=O)c1c(C)[nH]c(C)c1C(=O)Cn1nnc(-c2ccccc2C)n1 ?
HCT116 PTEN-null: 72; H69AR inhibit: 76; HUVEC inhibit: 96; Lung fibro prol: 93; bCat KO growth: 80

What do the screens show for `Clc1cccc(-c2nnc3sc(-c4ccc5c(c4)OCO5)nn23)c1`?
HUVEC inhibit: 106; Lung fibro prol: 100

Results for CC12CCC(C/C1=N\N=C1\NC(=O)/C(=C\c3ccc(Cl)cc3)S1)C2(C)C (stereo not drawn) ?
HCT116 PTEN-null: 59; bCat KO growth: 61

Results for CC[C@H](C)[C@H](NC(=O)c1ccc(Cl)cc1)C(=O)OCC(=O)c1ccc2c(c1)NC(=O)CO2 ?
HCT116 PTEN-null: 93; H69AR inhibit: 2.6*; HUVEC inhibit: 5.4*; Lung fibro prol: 21*; bCat KO growth: 82

What do the screens show for `N#CCCn1cc(/C=N/O)c(-c2ccc(-c3ccccc3)cc2)n1`?
HCT116 PTEN-null: 39; H69AR inhibit: 32*; HUVEC inhibit: 56; Lung fibro prol: 74; bCat KO growth: 47

What do the screens show for `Cn1cc([N+](=O)[O-])c(C(=O)N/N=C/c2ccc([N+](=O)[O-])cc2)n1`?
HCT116 PTEN-null: 93; bCat KO growth: 89

What do the screens show for `CC(=O)c1sc(Nc2nc(C)cc(C)n2)nc1C`?
HCT116 PTEN-null: 79; H69AR inhibit: 29*; HUVEC inhibit: 81; Lung fibro prol: 98; bCat KO growth: 84

Results for COc1cc2c(cc1OC)C(c1ccc(-c3ccc(Cl)cc3Cl)o1)=NCC2 ?
HCT116 PTEN-null: 13; bCat KO growth: 11

How did Cc1sc2nc(SCC(=O)N3CCCCC3)[nH]c(=O)c2c1C do in these assays?
HCT116 PTEN-null: 88; H69AR inhibit: 77; HUVEC inhibit: 84; Lung fibro prol: 102; bCat KO growth: 87

Results for O=C(NC(=S)NCCCN1CCOCC1)c1ccc([N+](=O)[O-])cc1 ?
HCT116 PTEN-null: 93; bCat KO growth: 94

Results for CCN1C(=O)/C(=C2/Sc3ccc(OC)cc3N2C)SC1=Nc1ccc(C(C)=O)cc1 ?
H69AR inhibit: 89; HUVEC inhibit: 102; Lung fibro prol: 102

What do the screens show for `O=C(NCCCN1CCOCC1)c1c(O)c2cc(Br)cc(Br)c2[nH]c1=O`?
H69AR inhibit: 18*; HUVEC inhibit: 102; Lung fibro prol: 100

What do the screens show for `O=C(Cc1cccs1)OCC(=O)c1ccco1`?
HCT116 PTEN-null: 97; H69AR inhibit: 81; HUVEC inhibit: 92; Lung fibro prol: 92; bCat KO growth: 89

What do the screens show for `N#Cc1c(NC(=O)CSc2ncn[nH]2)sc2c1CCCC2`?
HCT116 PTEN-null: 92; H69AR inhibit: 18*; HUVEC inhibit: 86; Lung fibro prol: 90; bCat KO growth: 92

How did Cc1ccc(N=Cc2c(O)n(-c3cc(Cl)ccc3N3CCOCC3)c(=O)c3ccccc23)cc1C do in these assays?
HCT116 PTEN-null: 78; H69AR inhibit: 74; HUVEC inhibit: 106; Lung fibro prol: 106; bCat KO growth: 79

Results for C=CCCCCCCCCc1nc(=S)[nH][nH]1 ?
HCT116 PTEN-null: 101; H69AR inhibit: 21*; HUVEC inhibit: 94; Lung fibro prol: 91; bCat KO growth: 110

What do the screens show for `O=C(N/N=C/c1c(Cl)cccc1Cl)c1ccc(F)cc1`?
HCT116 PTEN-null: 92; bCat KO growth: 98

Results for CCOC(=O)N1CCC(n2c(SCC(=O)NCCC3=CCCCC3)nc3ccccc3c2=O)CC1 ?
HCT116 PTEN-null: 49; H69AR inhibit: 26*; HUVEC inhibit: 74; Lung fibro prol: 88; bCat KO growth: 45

Results for Cc1oc(-c2ccc(Cl)cc2)nc1CN1CCCC(C(=O)NCc2ccccn2)C1 (stereo not drawn) ?
HCT116 PTEN-null: 72; H69AR inhibit: 71; HUVEC inhibit: 102; Lung fibro prol: 111; bCat KO growth: 68

Results for O=C(CCl)Nc1cccc(-c2cnc3ccccc3n2)c1 ?
HCT116 PTEN-null: 3.0*; H69AR inhibit: 1.5*; HUVEC inhibit: 4.1*; Lung fibro prol: 2.7*; bCat KO growth: 5.1*

What do the screens show for `CCOc1cccc(-c2nnc3sc(-c4cc(OC)c(OC)c(OC)c4)nn23)c1`?
HCT116 PTEN-null: 27; H69AR inhibit: 19*; HUVEC inhibit: 28*; Lung fibro prol: 58; bCat KO growth: 33

How did CCOc1ccc(NCc2nnc(SCc3ccc(Cl)cc3)n2-c2ccccc2)cc1 do in these assays?
HCT116 PTEN-null: 76; bCat KO growth: 76

What do the screens show for `CC1CN(C(=O)c2ccccc2)C(=Nc2cccc(S(=O)(=O)N(C)C)c2)S1` (stereo not drawn)?
HCT116 PTEN-null: 96; bCat KO growth: 85

Results for CC(C)CCn1c(SCc2ccc(Cl)cc2)nc2c1c(=O)[nH]c(=O)n2C ?
HCT116 PTEN-null: 85; H69AR inhibit: 28*; HUVEC inhibit: 66; Lung fibro prol: 75; bCat KO growth: 72

How did CCCCCNC(=O)c1c(N)n(/N=C/c2ccco2)c2nc3ccccc3nc12 do in these assays?
H69AR inhibit: 83; HUVEC inhibit: 98; Lung fibro prol: 110

What do the screens show for `COc1ccccc1NC(=O)CN1CCN(CC(=O)Nc2ccc(Cl)c(C(F)(F)F)c2)CC1`?
HCT116 PTEN-null: 38; H69AR inhibit: 27*; HUVEC inhibit: 66; Lung fibro prol: 83; bCat KO growth: 37

Results for Cc1ccc(OCC(=O)N2CCN(c3nnc(-c4ccccc4)c4ccccc34)CC2)cc1 ?
HCT116 PTEN-null: 44; H69AR inhibit: 85; HUVEC inhibit: 86; Lung fibro prol: 107; bCat KO growth: 43

What do the screens show for `Cc1ccc(S(=O)(=O)c2nc(-c3ccc(F)cc3)oc2SCC(=O)NCC2CCCO2)cc1` (stereo not drawn)?
HCT116 PTEN-null: 25; H69AR inhibit: 28*; HUVEC inhibit: 71; Lung fibro prol: 62; bCat KO growth: 38

What do the screens show for `COc1cccc(C(=O)Nc2cccc(-c3nc4ncccc4o3)c2C)c1`?
HCT116 PTEN-null: 102; H69AR inhibit: 93; HUVEC inhibit: 106; Lung fibro prol: 99; bCat KO growth: 110

What do the screens show for `COCc1[nH]nc2c1C(c1ccc(OC)c(OC)c1)C(C#N)=C(N)O2` (stereo not drawn)?
HCT116 PTEN-null: 104; H69AR inhibit: 86; HUVEC inhibit: 95; Lung fibro prol: 103; bCat KO growth: 102
